Legend:
Assay type in all cases: functional, cell-based
[1] = target: P2Y purinoceptor 2 (Mus musculus) (UniProt P35383); assay: (§1) Antagonist activity at mouse P2Y2 receptor expressed in NG108-15 hybrid cells assessed as inhibition of 1 uM UTP-induced intracellular calcium release preincubated 30 mins before UTP challenge by fluorescence assay
Outline: (§2)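 Oregon Green-loaded NG108-15 cells in Krebs–HEPES pH 7.4, 17,000 cells/well, preincubated at 37 °C for at least 30 min with two concentrations of test compound. UTP agonist then injected, and the inhibition of the intracellular Ca2+ fluorescence rise was measured at 520 nm. Quadruplicate determinations.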

[2] = target: T1, P2Y purinoceptor 2 (Mus musculus, UniProt P35383); assay: as §1; outline: as §2
T1 sequence (P35383 whole entry): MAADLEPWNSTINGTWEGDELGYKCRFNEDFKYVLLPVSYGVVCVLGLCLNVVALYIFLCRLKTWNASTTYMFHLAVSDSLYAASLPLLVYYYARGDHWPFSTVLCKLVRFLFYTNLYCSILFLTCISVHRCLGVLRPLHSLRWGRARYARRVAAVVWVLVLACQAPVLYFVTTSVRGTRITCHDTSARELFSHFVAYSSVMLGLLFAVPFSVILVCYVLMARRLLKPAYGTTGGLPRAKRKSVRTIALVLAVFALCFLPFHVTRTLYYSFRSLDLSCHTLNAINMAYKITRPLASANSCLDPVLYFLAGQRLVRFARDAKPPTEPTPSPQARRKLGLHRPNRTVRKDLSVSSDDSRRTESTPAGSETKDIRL

[3] = target: T1, P2Y purinoceptor 2; assay: Antagonist activity at mouse P2Y2 receptor expressed in NG108-15 hybrid cells assessed as inhibition of 3 uM UTP-induced intracellular calcium release preincubated 30 mins before UTP challenge by fluorescence assay; outline: as §2
[4] = target: T1, P2Y purinoceptor 2; assay: Agonist activity at mouse P2Y2 receptor expressed in NG108-15 hybrid cells assessed as increase in intracellular calcium release by fluorescence assay
Outline: (§3)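 NG108-15 cells (mouse neuroblastoma × rat glioma; endogenous P2Y2, no P2Y4) grown in DMEM with 10% FBS, penicillin/streptomycin and HAT. Cells loaded 1 h at 25 °C with shaking, with the Ca2+ fluorophore Oregon Green. Cells rinsed twice in Krebs–HEPES pH 7.4 and plated at 17,000 cells/well. Compound in buffer injected, then fluorescence read at 520 nm over 60 × 0.4 s. Quadruplicate points.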

[5] = target: P2Y purinoceptor 2 (Mus musculus) (UniProt P35383); assay: Agonist activity at mouse P2Y2 receptor expressed in NG108-15 hybrid cells assessed as increase in intracellular calcium release at 100 uM by fluorescence assay relative to UTP; outline: as §3

Sequence of P2Y purinoceptor 2 (Mus musculus) (P35383 whole entry): as above

Row | inhibition [1] | IC50 [2] | SMILES | other results
1 | 55% | 500 µM | O=c1ccn(CCCCCP(=O)(O)OP(=O)(O)O)c(=O)[nH]1 | 
2 | 50% | 500 µM | O=c1ccn(CCCCCOP(=O)(O)OP(=O)(O)OP(=O)(O)O)c(=O)[nH]1 | 
3 |  | 92 µM | O=c1ccn(CCCCP(=O)(O)OP(=O)(O)OP(=O)(O)O)c(=O)[nH]1 | 
4 |  | 166 µM | O=c1ccn(CCCCCP(=O)(O)OP(=O)(O)OP(=O)(O)O)c(=O)[nH]1 | 
5 | 52% | 500 µM | O=c1ccn(CCCP(=O)(O)OP(=O)(O)OP(=O)(O)O)c(=O)[nH]1 | 

Continued, molecule first:

Row | SMILES | inhibition [1] | IC50 [2] | other results
6 | O=c1ccn(CCCCOP(=O)(O)O)c(=O)[nH]1 | 60% |  | IC50 ([2]; ng108-15): ≤ 500 µM
7 | O=c1ccn(CCCCCOP(=O)(O)O)c(=O)[nH]1 |  | 267 µM | 
8 | O=c1ccn(CCOP(=O)(O)O)c(=O)[nH]1 | 22% | > 500 µM | 
9 | O=c1ccn(COCCCOP(=O)(O)O)c(=O)[nH]1 |  | 338 µM | 
10 | O=c1ccn(COCCOP(=O)(O)O)c(=O)[nH]1 | 16% | > 500 µM | 
11 | O=c1ccn(CCCCOP(=O)(O)OP(=O)(O)OP(=O)(O)O)c(=O)[nH]1 |  |  | IC50 [3]: 596 µM
12 | O=c1ccn(COCCCOP(=O)(O)OP(=O)(O)OP(=O)(O)O)c(=O)[nH]1 |  | 264 µM | 
13 | O=c1ccn(COCCOP(=O)(O)OP(=O)(O)OP(=O)(O)O)c(=O)[nH]1 | 16% | > 500 µM | 
14 | O=c1ccn([C@@H]2O[C@H](COP(=O)(O)OP(=O)(O)OP(=O)(O)O)[C@@H](O)[C@H]2O)c(=O)[nH]1 [URIDINE TRIPHOSPHATE] |  | 1.51 µM | EC50 [4]: 1.26 µM; Activity [5]: 40%
15 | O=c1ccn(CCOP(=O)(O)OP(=O)(O)OP(=O)(O)O)c(=O)[nH]1 | 60% |  | IC50 ([2]; ng108-15): ≤ 500 µM

— ChEMBL document CHEMBL1154081, “Synthesis of uracil nucleotide analogs with a modified, acyclic ribose moiety as P2Y(2) receptor antagonists” (Bioorg Med Chem, 2009)
